Data reported in ChEMBL document CHEMBL4052634, “Covalent inhibitors of LgtC: A blueprint for the discovery of non-substrate-like inhibitors for bacterial glycosyltransferases” (Bioorg Med Chem, 2017).
Blank lines part the entries; values can stand above or below the compound they belong to. Activity calls are given as the source filed them. No cut-off for these calls is given here.

What was measured:
Neisseria meningitidis [1] = experiment: (§1) Inhibition of Neisseria meningitidis alpha-1,4-galactosyltransferase assessed as consumption of donor UDP-Gal by measuring turnover rate at 0.1 to 50 uM using lactose as substrate preincubated for 5 mins followed by lactose and UDP-Gal addition measured after 20 mins by malachite green dye-based assay relative to total UDP-Gal used
Neisseria meningitidis [2] = experiment: Inhibition of Neisseria meningitidis alpha-1,4-galactosyltransferase assessed as consumption of donor UDP-Gal by measuring turnover rate at 0.1 to 50 uM using lactose as substrate in presence of UDP-Gal measured after 20 min by malachite green dye-based assay relative to total UDP-Gal used
Procedure, shortened: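 No pre-incubation: DTT-activated LgtC with MnCl2 5 mM, CIP 10 U/mL, egg-white lysozyme 1 mg/mL, 0.01% Triton, 13 mM HEPES pH 7.0, lactose 2 mM, inhibitor in DMSO (10% final); started with UDP-Gal 28 µM, 20 min at 30 °C, 20-50% donor turnover. Malachite green read at 620 nm against a UDP calibration curve, background without acceptor subtracted, % of assay window; triplicate minimum; IC50 from sigmoidal fit.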

Neisseria meningitidis [3] = experiment: as §1, with “for 10” for “for 5”
Procedure, shortened: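 Enzyme (DTT-activated) with MnCl2 5 mM, CIP 10 U/mL, lysozyme 1 mg/mL, 0.01% Triton, 13 mM HEPES pH 7.0 and inhibitor in DMSO (10% final) pre-incubated 10 min at 30 °C before UDP-Gal (28 µM) plus lactose (2 mM) added; 20 min at 30 °C; UDP read by malachite green at 620 nm versus UDP standard curve, background-corrected; triplicate.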

Neisseria meningitidis [4] = experiment: as §1, with “for 30” for “for 5”
Neisseria meningitidis [5] = experiment: as §1, with “for 60” for “for 5”
Neisseria meningitidis [6] = experiment: as §1, with “for 180” for “for 5”
Neisseria meningitidis [7] = experiment: Inhibition of Neisseria meningitidis alpha-1,4-galactosyltransferase assessed as rate constant for enzyme activity at 1.5 uM using lactose as substrate preincubated with substrate measured after 20 mins in presence of UDP-Gal
Procedure, shortened: (§2)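 Activity measured at a series of inhibitor concentrations (0.5-200 µM range overall) after pre-incubation with LgtC for 0, 5, 10, 20 and 30 min, using the pre-incubation protocols (lactose 2 mM, UDP-Gal 28 µM, 20 min at 30 °C, malachite green); % of DMSO control plotted semi-logarithmically versus pre-incubation time to give kobs; kobs versus concentration gave Ki and kinact; triplicate.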

Neisseria meningitidis [8] = experiment: Inhibition of Neisseria meningitidis alpha-1,4-galactosyltransferase assessed as rate constant for enzyme activity at 2 uM using lactose as substrate preincubated with substrate measured after 20 mins in presence of UDP-Gal; procedure, shortened: as §2
Neisseria meningitidis [9] = experiment: Inhibition of Neisseria meningitidis alpha-1,4-galactosyltransferase assessed as rate constant for enzyme activity at 3 uM using lactose as substrate preincubated with substrate measured after 20 mins in presence of UDP-Gal; procedure, shortened: as §2
Neisseria meningitidis [10] = experiment: Binding affinity to Neisseria meningitidis alpha-1,4-galactosyltransferase assessed as covalent-enzyme adduct formation at 100 uM after 20 mins by mass spectroscopy; settings: 50 uM, in the assay text read “at 50 uM” for “at 100 uM”
Procedure, shortened: (§3)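 LgtC stock without DTT activation, diluted in 13 mM HEPES pH 7.0, incubated with inhibitor (100 or 50 µM, added in DMSO; 10% final DMSO) for 20 min at 30 °C; samples injected directly for electrospray MS to detect protein-inhibitor adducts.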

[11] = target: Intestinal-type alkaline phosphatase (Bos taurus) (UniProt P19111); experiment: Inhibition of calf intestinal alkaline […] at 0.1 to 100 uM using UDP as substrate after 20 mins by malachite green dye-based assay
Neisseria meningitidis [12] = experiment: Binding affinity to Neisseria meningitidis alpha-1,4-galactosyltransferase assessed as covalent adduct formation at 100 uM after 20 mins by mass spectrometric analysis; settings: TDE = time-dependent effect; procedure, shortened: as §3
Neisseria meningitidis [13] = experiment: as §1, with “100” for “50”
Neisseria meningitidis [14] = experiment: as §1, with “100” for “50”, “30” for “5”
Neisseria meningitidis [15] = experiment: as §1, with “100” for “50”, “60” for “5”
Neisseria meningitidis [16] = experiment: as §1, with “100” for “50”, “180” for “5”
Neisseria meningitidis [17] = experiment: Inhibition of Neisseria meningitidis alpha-1,4-galactosyltransferase assessed as rate constant for enzyme activity at 6 uM using lactose as substrate preincubated with substrate measured after 20 mins in presence of UDP-Gal; procedure, shortened: as §2
Neisseria meningitidis [18] = experiment: Inhibition of Neisseria meningitidis alpha-1,4-galactosyltransferase assessed as rate constant for enzyme activity at 15 uM using lactose as substrate preincubated with substrate measured after 20 mins in presence of UDP-Gal; procedure, shortened: as §2
Neisseria meningitidis [19] = experiment: Inhibition of Neisseria meningitidis alpha-1,4-galactosyltransferase assessed as rate constant for enzyme activity at 100 uM using lactose as substrate preincubated with substrate measured after 20 mins in presence of UDP-Gal; procedure, shortened: as §2
Neisseria meningitidis [20] = experiment: Inhibition of Neisseria meningitidis alpha-1,4-galactosyltransferase assessed as rate constant for enzyme activity at 200 uM using lactose as substrate preincubated with substrate measured after 20 mins in presence of UDP-Gal; procedure, shortened: as §2
Neisseria meningitidis [21] = experiment: Binding affinity to Neisseria meningitidis alpha-1,4-galactosyltransferase assessed as covalent-enzyme adduct formation at 50 uM after 20 mins by mass spectroscopy; settings: 100 uM, in the assay text read “at 100 uM” for “at 50 uM”; procedure, shortened: as §3

Chain of Intestinal-type alkaline phosphatase (Bos taurus) (P19111 20-506 limits assumed): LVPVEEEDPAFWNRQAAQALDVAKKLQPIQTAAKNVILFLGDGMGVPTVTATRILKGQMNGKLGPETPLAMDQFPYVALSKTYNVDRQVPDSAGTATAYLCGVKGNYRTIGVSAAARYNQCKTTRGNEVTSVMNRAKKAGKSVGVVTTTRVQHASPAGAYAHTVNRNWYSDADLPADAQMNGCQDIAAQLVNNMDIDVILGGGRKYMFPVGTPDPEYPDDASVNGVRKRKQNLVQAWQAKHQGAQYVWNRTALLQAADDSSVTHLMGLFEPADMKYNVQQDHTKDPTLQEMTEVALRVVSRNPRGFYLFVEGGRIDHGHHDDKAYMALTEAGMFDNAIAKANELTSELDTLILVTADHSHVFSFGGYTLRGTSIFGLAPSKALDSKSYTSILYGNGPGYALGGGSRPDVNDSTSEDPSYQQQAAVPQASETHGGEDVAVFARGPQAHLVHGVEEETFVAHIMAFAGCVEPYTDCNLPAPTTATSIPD

- inhibition (Neisseria meningitidis [1]): 32%
- inhibition (Neisseria meningitidis [2]): 30%
- inhibition (Neisseria meningitidis [3]): 46%
- inhibition (Neisseria meningitidis [4]): 32%
- inhibition (Neisseria meningitidis [5]): 39%
- inhibition (Neisseria meningitidis [6]): 26%
- K (Neisseria meningitidis [7]): 0.017 min⁻¹
- K (Neisseria meningitidis [8]): 0.012 min⁻¹
- K (Neisseria meningitidis [9]): 0.025 min⁻¹
- Activity (Neisseria meningitidis [10]): Active
Structure (SMILES): COc1ccc(/C=C2\C(=O)N(c3ccccc3)N=C2C(F)(F)F)cc1Br

- inhibition [11]: inactive
- Activity (Neisseria meningitidis [12]): Tde
- inhibition (Neisseria meningitidis [13]): 30%
- inhibition (Neisseria meningitidis [14]): 24%
- inhibition (Neisseria meningitidis [15]): 29%
- inhibition (Neisseria meningitidis [16]): 19%
- K (Neisseria meningitidis [17]): 0.01 min⁻¹
- K (Neisseria meningitidis [18]): 0.021 min⁻¹
- K (Neisseria meningitidis [19]): 0.072 min⁻¹
- K (Neisseria meningitidis [20]): 0.079 min⁻¹
- Activity (Neisseria meningitidis [21]): Active
Structure (SMILES): O=C1/C(=C\c2cccc(OCc3ccccc3)c2)C(C(F)(F)F)=NN1c1ccccc1
